# Measured values pooled from the literature.
# Target: SRSF protein kinase 1 (SRPK1, Homo sapiens, UniProt Q96SB4)
SMILES,observed,action,technique,concentration,endpoint,result
COc1cc(Nc2cnc(C#N)c(O[C@H](C)CN(C)C)n2)ncc1-c1cnn(C)c1,enzyme activity,inhibitor,radiometric,1 µM,remaining activity,89%
CC(C)(C)c1nc(-c2cccc(NS(=O)(=O)c3c(F)cccc3F)c2F)c(-c2ccnc(N)n2)s1,enzyme activity,inhibitor,radiometric,1 µM,remaining activity,105%
CNC(=O)c1ccc(Nc2ncc(C(F)(F)F)c(NCc3nccnc3N(C)S(C)(=O)=O)n2)cc1,cell-free assay,,competition with immobilised ligand,0.1 µM,remaining binding,51%
CCN(CC)CCNC(=O)c1c(C)[nH]c(/C=C2\C(=O)Nc3ccc(F)cc32)c1C,enzyme activity,inhibitor,,0.3 µM,inhibition,-17%
COc1cc(/C=C/C(=O)CC(=O)/C=C/c2ccc(O)c(OC)c2)ccc1O,enzyme activity,inhibitor,,1 µM,activity vs control,57%
CC(C1CC1)n1cnc2c(NCc3cccc(C(F)(F)F)c3)nc(NCCN(C)C)nc21 (stereo not drawn),enzyme activity,inhibitor,,5 µM,inhibition,> 50%
O=C(Nc1cnn(-c2csc(C(=O)NC3COC3)c2)c1)Nc1c(F)cccc1Cl,enzyme activity,inhibitor,,5 µM,remaining activity,104%
C=CC(=O)Nc1cc(Nc2nccc(Nc3cc(Cl)c(F)cc3C(C)(C)O)n2)c(OC)cc1N1CC[C@@H](N(C)C)C1,enzyme activity,inhibitor,,1 µM,inhibition,2%
Cc1c[nH]c2nccc(Oc3c(F)cc(Nc4cc(Cl)nc(N)n4)cc3F)c12,cell-free assay,,competition with immobilised ligand,0.1 µM,remaining binding,100%
CC(C)(O)[C@H]1CC[C@H](Nc2ccc3ncc(-c4cccc(C(F)(F)F)c4)n3n2)CC1,enzyme activity,inhibitor,,1 µM,remaining activity,100%
O=C(NCCCC1CCCCC1)c1ccc(CNC(=O)c2cnn(-c3ccccc3)c2C(F)(F)F)cc1,cell-free assay,,competition with immobilised ligand,0.1 µM,remaining binding,95%
CNC(=O)c1cc(Oc2ccc(NC(=O)Nc3ccc(Cl)c(C(F)(F)F)c3)cc2)ccn1,enzyme activity,inhibitor,,10 µM,inhibition,6%
Oc1cccc(-c2nc(N3CCOCC3)c3oc4ncccc4c3n2)c1,enzyme activity,inhibitor,,10 µM,remaining activity,116%
FC(F)(F)Oc1cccc(-c2cnc3ccc(-c4ccncc4)nn23)c1,enzyme activity,inhibitor,radiometric,5 µM,activity vs control,96%
O=C(Nc1ccc(Oc2ccc(F)cc2)cc1)N1CCc2ncccc2[C@H]1c1ccc(F)cc1,cell-free assay,,competition with immobilised ligand,1 µM,remaining binding,94%
CN(c1ncccc1CNc1nc(Nc2ccc3c(c2)CC(=O)N3)ncc1C(F)(F)F)S(C)(=O)=O,enzyme activity,inhibitor,,1 µM,inhibition,33.5%
CCOc1cc(-c2nncn2C)ccc1Nc1ncc2cc(C)nc(NCC(C)(C)C)c2n1,enzyme activity,inhibitor,FRET,1 µM,inhibition,< 15%
COc1cccc2c(NCc3ccccc3)nc(-n3c(N)nc4ccccc43)nc12,target engagement in cells,inhibitor,chemoproteomics,20 mM,inhibition,5.7%
COc1ccc(COc2ccc(Cc3cnc(N)nc3N)cc2OC)cc1,cell-free assay,,,0.5 µM,remaining signal,90.4%
Nc1nc(NC2CCCCC2)sc1C(=O)c1ccccc1,enzyme activity,inhibitor,,10 µM,remaining activity,93%
Cc1ccc(Nc2nccc(N(C)c3ccc4c(C)n(C)nc4c3)n2)cc1S(N)(=O)=O,enzyme activity,inhibitor,,10 µM,inhibition,-3%
O=C(N1CCS(=O)(=O)CC1)N1C[C@H](c2ccc(OC(F)(F)F)cc2)C[C@H](c2nc(C3CC3)no2)C1,cell-free assay,,competition with immobilised ligand,1 µM,remaining binding,100%
CC/C(=N\NC(=O)NCc1cccc(O)c1)c1ccc(O)c(C)c1O,enzyme activity,inhibitor,,0.1 µM,inhibition,-11.7%
Cc1sc(C(=O)NC2COC2)cc1-n1cc(NC(=O)Nc2c(F)cccc2Cl)cn1,enzyme activity,inhibitor,,10 µM,remaining activity,96.9%
Cc1cc(NC(=O)c2cccc3cc(-c4cccc5[nH]nc(N)c45)ccc23)ccc1F,enzyme activity,inhibitor,,0.1 µM,activity vs control,98%
COc1cc(Cl)c(C(=O)N[C@@H](CN[C@H]2CC[C@@H](N)CC2)Cc2ccc(C#N)cc2)cc1-c1ccc(CN[C@H](C)c2ccc(C)cc2)o1,enzyme activity,inhibitor,,1 µM,remaining activity,99%
Cc1ccc(NC(=O)c2ccc(CN3CCN(C)CC3)cc2)cc1Nc1nc(-c2cccnc2)cs1,cell-free assay,,,0.5 µM,remaining signal,98.9%
CN(C)c1ncnc(-c2ccc3nc(Nc4cc(CN5CCN(C(=O)CC(F)(F)F)CC5)ccn4)[nH]c3c2)c1Cl,cell-free assay,,competition with immobilised ligand,1 µM,remaining binding,47%
Cc1ccc(NC(=O)c2ccc(C)c(C(F)(F)F)c2)cc1C#Cc1nn(C2CCC(O)CC2)c2ncnc(N)c12 (stereo not drawn),cell-free assay,,,10 µM,remaining signal,106%
CC(=O)N1CCC(c2ccc(C(=O)NC(=N)N)cc2C(F)(F)F)CC1,cell-free assay,,competition with immobilised ligand,1 µM,remaining binding,86%
COc1cc2ncnc(Nc3ccc(F)c(Cl)c3)c2cc1OCCCN1CCOCC1,cell-free assay,,,0.5 µM,remaining signal,98.3%
O=C(NCc1ncc(C(F)(F)F)cc1Cl)c1ccc2c(c1)C1(CCS(=O)(=O)CC1)[C@H](C1CC1)N2S(=O)(=O)c1ccc(F)cc1,cell-free assay,,competition with immobilised ligand,1 µM,remaining binding,72%
COc1cc2ncnc(Nc3ccc(Oc4ccccc4)cc3C)c2cc1OC,enzyme activity,inhibitor,,1 µM,inhibition,0%
